# Data from ChEMBL document CHEMBL1629527, “In vitro antifungal activities of bis(alkylpyridinium)alkane compounds against pathogenic yeasts and molds” (Antimicrob Agents Chemother, 2010).
# What was measured:
# Aspergillus flavus [1] = experiment: Antifungal activity against Aspergillus flavus 05-203758 after 24 to 72 hrs by broth microdilution method; format: functional
# Outline: (§1)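 Broth microdilution MIC per CLSI M27-A3 (yeasts) or M38-A2 (molds). RPMI 1640 with L-glutamine, without bicarbonate, buffered to pH 7.0 with 0.165 M MOPS. Final test range for the compounds was 0.175–87.5 μM. Incubation at 35°C with visual reading at 24–72 h. MIC was the lowest concentration giving 100% inhibition versus the growth control (azoles 50% or 100%, by organism). Each isolate was run in duplicate in two independent experiments.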
# [2] = Antifungal activity against Paecilomyces lilacinus 05-200601 after 48 to 72 hrs; format: functional; conditions: Purpureocillium lilacinum
# Outline: (§2)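 CLSI M38-A2 broth microdilution for molds in RPMI 1640 with L-glutamine and no bicarbonate, buffered with 0.165 M MOPS to pH 7.0. Compounds were dissolved in water and tested at 0.175–87.5 μM final, 35°C, up to 7 days. MIC was read visually as 100% inhibition versus growth control. For MFC, clear wells were plated on SDA and the lowest concentration with no colonies taken. Each isolate was run in duplicate, two independent experiments.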
# Lichtheimia corymbifera [3] = experiment: Antifungal activity against Absidia corymbifera 04-200170 after 48 to 72 hrs; format: functional; outline: as §2
# [4] = system: Cryptococcus gattii species complex; experiment: Antifungal activity against Cryptococcus gattii 05-200122 after 24 to 72 hrs by broth microdilution method; format: functional, Cryptococcus bacillisporus; outline: as §1
# Rhizopus arrhizus [5] = experiment: Antifungal activity against Rhizopus oryzae 05-203111 after 24 to 72 hrs by broth microdilution method; format: functional
# Outline: (§3)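 Mold isolates subcultured on potato dextrose agar, then tested by CLSI M38-A2 broth microdilution in RPMI 1640 (L-glutamine, no bicarbonate) buffered to pH 7.0 with 0.165 M MOPS. Compounds were dissolved in water and tested at a final 0.175–87.5 μM. Plates were incubated at 35°C. MIC was read visually as the lowest concentration giving 100% inhibition versus the growth control. Each isolate was run in duplicate in two independent experiments.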
# Lomentospora prolificans [6] = experiment: Antifungal activity against Scedosporium prolificans 05-203060 after 48 to 72 hrs; format: functional; outline: as §2
# Pichia kudriavzevii [7] = experiment: Antifungal activity against Candida krusei ATCC 6258 after 24 to 72 hrs by broth microdilution method; format: functional; outline: as §1
# Nakaseomyces glabratus [8] = experiment: Antifungal activity against Candida glabrata 04-202345 after 24 to 72 hrs by broth microdilution method; format: functional; outline: as §1
# Candida parapsilosis [9] = experiment: Antifungal activity against Candida parapsilosis 04-202398 after 24 to 72 hrs by broth microdilution method; format: functional; conditions: Lodderomyces parapsilosis; outline: as §1
# Aspergillus flavus [10] = experiment: Antifungal activity against Aspergillus flavus ATCC 204304 after 48 to 72 hrs; format: functional
# Outline: (§4)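 MFC: after the MIC read, 30-μl aliquots from each well without visible growth were plated onto Sabouraud dextrose agar and incubated at 35°C. Reading was at 48–72 h for yeasts and up to 7 days for molds. MFC was the lowest concentration with no colonies.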
# Aspergillus terreus [11] = experiment: Antifungal activity against Aspergillus terreus 05-202844 after 48 to 72 hrs; format: functional; outline: as §4
# Candida albicans [12] = experiment: Antifungal activity against Candida albicans ATCC 90028 after 24 to 72 hrs by broth microdilution method; format: functional; outline: as §1
# [13] = Antifungal activity against Exophiala jeanselmei 03-200268 after 24 to 72 hrs by broth microdilution method; format: functional; outline: as §1
# Lichtheimia corymbifera [14] = experiment: Antifungal activity against Absidia corymbifera 04-200170 after 24 to 72 hrs by broth microdilution method; format: functional; outline: as §1
# Aspergillus fumigatus [15] = experiment: Antifungal activity against Aspergillus fumigatus ATCC 204305 after 24 to 72 hrs by broth microdilution method; format: functional; outline: as §1
# Scedosporium apiospermum [16] = experiment: Antifungal activity against Scedosporium apiospermum 05-203100 after 24 to 72 hrs by broth microdilution method; format: functional; outline: as §3
# Cryptococcus neoformans [17] = experiment: Antifungal activity against Cryptococcus neoformans ATCC 90112 after 24 to 72 hrs by broth microdilution method; format: functional; outline: as §1
# Aspergillus flavus [18] = experiment: Antifungal activity against Aspergillus flavus ATCC 204304 after 24 to 72 hrs by broth microdilution method; format: functional; outline: as §1
# Pichia kudriavzevii [19] = experiment: Antifungal activity against Candida krusei 04-202328 after 24 to 72 hrs by broth microdilution method; format: functional; outline: as §1
# [20] = Antifungal activity against Exophiala jeanselmei 03-200268 after 48 to 72 hrs; format: functional; outline: as §2
# [21] = Antifungal activity against Paecilomyces lilacinus 05-200601 after 24 to 72 hrs by broth microdilution method; format: functional; conditions: Purpureocillium lilacinum; outline: as §3
# Aspergillus flavus [22] = experiment: Antifungal activity against Aspergillus flavus 05-203758 after 48 to 72 hrs; format: functional; outline: as §2
# Candida parapsilosis [23] = experiment: Antifungal activity against Candida parapsilosis 04-202398 after 48 to 72 hrs; format: functional; conditions: Lodderomyces parapsilosis
# Outline: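 CLSI M27-A3 broth microdilution for yeasts in RPMI 1640 with L-glutamine and no bicarbonate, buffered with 0.165 M MOPS to pH 7.0. Compounds were dissolved in water and tested at 0.175–87.5 μM final, 35°C. MIC was read visually at 24–72 h as 100% inhibition versus growth control. For MFC, 30 μl from clear wells went onto SDA at 35°C for 48–72 h, reading the lowest concentration without colonies. Duplicates, two independent runs.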
# Lomentospora prolificans [24] = experiment: Antifungal activity against Scedosporium prolificans 05-203060 after 24 to 72 hrs by broth microdilution method; format: functional; outline: as §3
# Pichia kudriavzevii [25] = experiment: Antifungal activity against Candida krusei ATCC 9258 after 24 to 72 hrs by broth microdilution method; format: functional; outline: as §1
# Candida parapsilosis [26] = experiment: Antifungal activity against Candida parapsilosis ATCC 22019 after 24 to 72 hrs by broth microdilution method; format: functional; conditions: Lodderomyces parapsilosis; outline: as §1
# [27] = system: Cunninghamella bertholletiae; experiment: Antifungal activity against Cunninghamella bertholletiae 99-12187 after 24 to 72 hrs by broth microdilution method; format: functional; outline: as §1
# Exophiala spinifera = experiment: Antifungal activity against Exophiala spinifera 03-200803 after 24 to 72 hrs by broth microdilution method; format: functional; outline: as §3
# Candida albicans [28] = experiment: Antifungal activity against Candida albicans ATCC 10231 after 24 to 72 hrs by broth microdilution method; format: functional; outline: as §1
# Cryptococcus neoformans [29] = experiment: Antifungal activity against Cryptococcus neoformans 05-202523 after 24 to 72 hrs by broth microdilution method; format: functional; outline: as §1
# Aspergillus fumigatus [30] = experiment: Antifungal activity against Aspergillus fumigatus 05-203114 after 48 to 72 hrs; format: functional; outline: as §2
# Pichia kudriavzevii [31] = experiment: Antifungal activity against Candida krusei […] after 48 to 72 hrs; format: functional; outline: as §4
# Candida tropicalis = experiment: Antifungal activity against Candida tropicalis 04-202361 after 24 to 72 hrs by broth microdilution method; format: functional; outline: as §1
# Aspergillus terreus [32] = experiment: Antifungal activity against Aspergillus terreus 05-202844 after 24 to 72 hrs by broth microdilution method; format: functional; outline: as §1
# Aspergillus fumigatus [33] = experiment: Antifungal activity against Aspergillus fumigatus ATCC 204305 after 48 to 72 hrs; format: functional; outline: as §2
# Aspergillus fumigatus [34] = experiment: Antifungal activity against Aspergillus fumigatus 05-203114 after 24 to 72 hrs by broth microdilution method; format: functional; outline: as §1
# Fusarium solani = experiment: Antifungal activity against Fusarium solani 04-203102 after 24 to 72 hrs by broth microdilution method; format: functional; outline: as §3
# Rhizopus arrhizus [35] = experiment: Antifungal activity against Rhizopus oryzae 05-203111 after 48 to 72 hrs; format: functional
# Outline: (§5)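 After the broth microdilution MIC read, suspension from every well without visible growth was plated onto Sabouraud dextrose agar and incubated at 35°C, up to 7 days for molds. MFC was taken as the lowest drug concentration with no colonies.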
# Candida parapsilosis [36] = experiment: Antifungal activity against Candida parapsilosis ATCC 22019 after 48 to 72 hrs; format: functional; conditions: Lodderomyces parapsilosis; outline: as §4
# Cryptococcus neoformans [37] = experiment: Antifungal activity against Cryptococcus neoformans 05-202523 after 48 to 72 hrs; format: functional; outline: as §4
# Nakaseomyces glabratus [38] = experiment: Antifungal activity against Candida glabrata 04-202345 after 48 to 72 hrs; format: functional; outline: as §4
# Scedosporium apiospermum [39] = experiment: Antifungal activity against Scedosporium apiospermum 05-203100 after 48 to 72 hrs; format: functional; conditions: in the assay text read “for up to 7 days” for “after 48 to 72 hrs”; outline: as §5
Compound,MIC (Aspergillus flavus [1]),MIC [4],MIC (Rhizopus arrhizus [5]),MFC (Lomentospora prolificans [6]),MIC (Pichia kudriavzevii [7]),MIC (Nakaseomyces glabratus [8]),MIC (Candida parapsilosis [9]),MIC (Candida albicans [12]),MIC [13],MIC (Lichtheimia corymbifera [14]),MIC (Aspergillus fumigatus [15]),MIC (Scedosporium apiospermum [16]),MIC (Cryptococcus neoformans [17]),MIC (Aspergillus flavus [18]),MIC (Pichia kudriavzevii [19]),MFC [20],MIC [21],MIC (Lomentospora prolificans [24]),MIC (Candida parapsilosis [26]),MIC [27],other results
CCCCCc1cc[n+](CCCCCCCCCCCC[n+]2ccc(CCCCC)c(CCCCC)c2)cc1CCCCC.[Cl-].[Cl-],14.9 µg/mL,1.86 µg/mL,1.86 µg/mL,3.7 µg/mL,1.86 µg/mL,0.93 µg/mL,7.5 µg/mL,1.86 µg/mL,1.86 µg/mL,14.9 µg/mL,7.5 µg/mL,3.7 µg/mL,1.86 µg/mL,7.5 µg/mL,1.86 µg/mL,3.7 µg/mL,14.9 µg/mL,1.86 µg/mL,1.86 µg/mL,7.5 µg/mL,MFC [2]: 29.8 µg/mL; MFC (Lichtheimia corymbifera [3]): 27.8 µg/mL; MFC (Aspergillus flavus [10]): 14.9 µg/mL; MFC (Aspergillus terreus [11]): 1.86 µg/mL; MFC (Aspergillus flavus [22]): 29.8 µg/mL; MFC (Candida parapsilosis [23]): 14.9 µg/mL; MIC (Pichia kudriavzevii [25]): 1.86 µg/mL; MIC (Exophiala spinifera): 1.86 µg/mL; MIC (Candida albicans [28]): 1.86 µg/mL; MIC (Cryptococcus neoformans [29]): 7.5 µg/mL; MFC (Aspergillus fumigatus [30]): 14.9 µg/mL; MFC (Pichia kudriavzevii [31]): 3.7 µg/mL; MIC (Candida tropicalis): 1.86 µg/mL; MIC (Aspergillus terreus [32]): 0.93 µg/mL; MFC (Aspergillus fumigatus [33]): 14.9 µg/mL; MIC (Aspergillus fumigatus [34]): 7.5 µg/mL; MIC (Fusarium solani): 14.9 µg/mL
CC(C)(C)CCc1cc[n+](CCCCCCCCCCCC[n+]2ccc(CCC(C)(C)C)cc2)cc1.[Cl-].[Cl-],> 50.7 µg/mL,1.58 µg/mL,6.3 µg/mL,12.7 µg/mL,25.3 µg/mL,0.79 µg/mL,50.7 µg/mL,3.2 µg/mL,1.58 µg/mL,> 50.7 µg/mL,> 50.7 µg/mL,6.3 µg/mL,1.58 µg/mL,> 50.7 µg/mL,25.3 µg/mL,3.2 µg/mL,> 50.7 µg/mL,1.58 µg/mL,1.58 µg/mL,> 50.7 µg/mL,MFC (Rhizopus arrhizus [35]): 25.3 µg/mL; MFC (Candida parapsilosis [36]): 3.2 µg/mL; MFC (Cryptococcus neoformans [37]): 50.7 µg/mL; MIC (Exophiala spinifera): 0.79 µg/mL; MIC (Candida albicans [28]): 3.2 µg/mL; MFC (Nakaseomyces glabratus [38]): 1.58 µg/mL; MIC (Cryptococcus neoformans [29]): 25.3 µg/mL; MIC (Candida tropicalis): 1.58 µg/mL; MIC (Aspergillus terreus [32]): 50.7 µg/mL; MIC (Aspergillus fumigatus [34]): > 50.7 µg/mL; MIC (Fusarium solani): > 50.7 µg/mL; MFC (Scedosporium apiospermum [39]): 12.7 µg/mL
